Experimental data from PubChem BioAssay.
Results filed as inconclusive are left out. The source made the active and inactive calls.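 How the source made its calls, unless noted: active means growth inhibition above 25% in both replicates, a cutoff set 3 SD above the mean; inconclusive means above 25% in only one replicate; inactive means the rest.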

Columns and labels:
[1] = S. cerevisiae growth inhibition in permissive medium (OD615), pilot counter-assay for S. cerevisiae lifespan shortening project, permissive growth control (AID 705); conditions: OD615, 24 h, at 10 µM, hits give high values
Summary of the method: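 Material: engineered DeaD yeast; Compound: one dose 10 µM, DMSO 0.25% final; Detection: absorbance (optical density) at 615 nm; Buffer or medium: permissive raffinose/galactose medium; Timing: 24 h exposure, 30 °C.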

[2] = S. cerevisiae growth inhibition in restrictive medium, OD615, pilot screen, restrictive growth control, yeast lifespan reduction project (AID 706;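 active means growth inhibition above a set limit, 3 SD over mean compound inhibition, in both replicates, cut at about 43% in these data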;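 further: modified DeaD lifespan yeast strain shifted to restrictive glucose medium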); conditions: OD615, 48 h, at 10 µM, hits give high values
Summary of the method: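 Buffer or medium: restrictive glucose medium (CSMM-D); test system: modified S. cerevisiae; doses: single dose of 10 µM compound final, 0.25% DMSO; schedule: 48 h compound exposure at 30 °C; detection: absorbance (optical density) measured at 615 nm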

[3] = doxorubicin toxicity protection in MRP-1 cells – H69AR cells, CellTiter-Glo, duplicate, MRP-1 activator project, pilot screen (AID 807;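 active means viability increase at or above a cutoff of the median across tested compounds plus 3 SD, cut at about 8.5% in these data, passing the limit was not always enough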;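 further: compound pretreatment 18-22 h then 72 h combined with doxorubicin; 0% = doxorubicin alone and 100% = vehicle without doxorubicin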); conditions: H69AR viability with doxorubicin, CellTiter-Glo luminescence; at 10 µM; hits give high values
[4] = viability of HCT116 without oncogenic beta-catenin – human colon tumor cells, pilot screen (AID 823;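 active means cell viability at or below a set limit in both duplicate runs, the limit being the all-compound median minus 4 SD, cut at about 23% in these data, passing the limit was not always enough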;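 further: 0% = wells killed by 20 µM Hyamine and 100% = untreated DMSO cell wells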); conditions: HCT116 beta-catenin knockout viability, CellTiter-Glo, 60 h; at 10 µM; hits give low values
[5] = RAM pathway blockade in budding yeast – dse1pr::URA3 reporter, 5-FOA selection, pilot screen (AID 869;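 active means inhibition over a set limit, the all-compound mean plus 3 SD, in both replicate runs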;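 further: 0% = DMSO wells with no growth and 100% = 10 µM 1-NA-PP1 with full growth; RAM network block rescues cells from 5-FOA so hits raise OD615 growth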); conditions: S. cerevisiae dse1pr::URA3 5-FOA growth, OD615, 2 d; at 10 µM; hits give high values; strain carries analog-sensitive mutant Cbk1 kinase
[6] = RAM signaling pathway blockade in yeast – S. cerevisiae, Pdr1DBD-CYC8 efflux-inhibited sensitized strain, primary screen (AID 1298;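 active means RAM network inhibition above 8.4% in each of two replicates, 3 SD over the compound average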;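 further: 0% = DMSO untreated cells without growth and 100% = 10 µM 1-NA-PP1 full growth; higher means more yeast growth rescued from 5-FOA killing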); conditions: S. cerevisiae cbk1-as DSE1-URA3 strain, 5-FOA growth OD615, 2 d; at 50 µM; hits give high values
[7] = viability of PTEN-null HCT116 cells – cell-based, HCT116 clonal line, CellTiter-Glo, pilot screen (AID 824;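 active means viability at or below 27.92% in each of two runs, the all-compound median minus 4 SD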;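 further: 0% = 20 µM Hyamine control and 100% = vehicle cell control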); conditions: HCT116 PTEN-deleted viability, 60 h, at 10 µM, hits give low values

c1ccc(Nc2nc(N3CCCCC3)nc(N3CCNCC3)n2)cc1
active: viability [4] 3.71%
inactive: growth inhibition [1] -9.86% | growth inhibition [2] -6.95% | viability increase [3] -8.19% | inhibition [5] 0.98% | RAM network inhibition [6] 3.63%

Cc1ccc(S(=O)(=O)/N=C(\CN2CCCCC2)N2CCOCC2)cc1
inactive: growth inhibition [1] -11.4% | growth inhibition [2] -13.2% | viability increase [3] -1.32% | viability [4] 101% | viability [7] 95% | inhibition [5] 0.44% | RAM network inhibition [6] 4.62%

CC(c1cccnc1)N(CCN(C)C)C(=O)Nc1ccc(Cl)c(Cl)c1 (configuration not stated)
inactive: growth inhibition [1] -5.64% | growth inhibition [2] -0.46% | viability increase [3] -3.34% | viability [4] 88.9% | viability [7] 84.4% | inhibition [5] 1.33% | RAM network inhibition [6] 5.39%

Cn1c(Cn2c(=O)sc3ccccc32)nnc1SCC(=O)NCC1CCCO1 (configuration not stated)
inactive: growth inhibition [1] -6.81% | growth inhibition [2] -7.68% | viability increase [3] -1.15% | viability [4] 99.3% | viability [7] 90% | inhibition [5] 0.85% | RAM network inhibition [6] 2.22%

Cc1ccc2oc3c(c(=O)c2c1)C(c1cccs1)N(CCCN(C)C)C3=O (configuration not stated)
inactive: growth inhibition [1] 2.01% | growth inhibition [2] 4.98% | viability increase [3] -2.74% | viability [4] 97.2% | viability [7] 97.8% | inhibition [5] 1.28% | RAM network inhibition [6] -1.13%

Nn1c(SCC(=O)NC2CCCCC2)nnc1-c1ccccc1
inactive: growth inhibition [1] -25.7% | growth inhibition [2] 8.66% | viability increase [3] -1.37% | viability [4] 98.8% | inhibition [5] 2.28% | RAM network inhibition [6] 4.63%

CCOC(=O)c1cc(NC(=O)OC)c(C)nc1C
inactive: growth inhibition [1] -4.66% | growth inhibition [2] 4.23% | viability increase [3] -2.65% | viability [4] 106% | inhibition [5] 0.81% | RAM network inhibition [6] 3.38%

Cc1cc(Nc2ccc(F)cc2F)n2nc(C)nc2n1
inactive: growth inhibition [1] -20.2% | growth inhibition [2] -3.57% | viability increase [3] -1.98% | viability [4] 104% | viability [7] 98.5% | inhibition [5] 0.33% | RAM network inhibition [6] 2.94%

O=C1CCCc2sc3c(c2N1)CCCCC3
inactive: growth inhibition [1] -3.24% | growth inhibition [2] 2.17% | viability increase [3] -0.35% | viability [4] 98.3% | viability [7] 91.6% | inhibition [5] 1.12% | RAM network inhibition [6] 3.61%

O=C(Nc1nn[nH]n1)c1cccc(Oc2ccccc2)c1
inactive: growth inhibition [1] -18.5% | growth inhibition [2] 8.51% | viability increase [3] -0.81% | viability [4] 96.5% | inhibition [5] 3.22% | RAM network inhibition [6] 7.27%

CC(C)(C)SCCNS(=O)(=O)c1ccccc1
inactive: growth inhibition [1] -8.9% | growth inhibition [2] 6.57% | viability increase [3] -0.28% | viability [4] 99.8% | viability [7] 93.4% | inhibition [5] 2.52% | RAM network inhibition [6] 3.01%

Cn1c(SCc2nc3ccccc3[nH]2)nnc1-c1cccnc1
inactive: growth inhibition [1] 3.69% | growth inhibition [2] 24.8% | viability increase [3] -2.45% | viability [4] 95.1% | viability [7] 99.1% | inhibition [5] 2.94% | RAM network inhibition [6] 5.38%

Cc1cc(C)n(-c2nnc(C)n2/N=C/c2ccccc2OCc2ccccc2Cl)n1
inactive: growth inhibition [1] -4.54% | growth inhibition [2] -6.33% | viability increase [3] -5.89% | inhibition [5] 1.27% | RAM network inhibition [6] -2.2%
active: viability [4] 22.2%

CC(C)Cn1c(CN2C(=O)c3ccccc3C2=O)nc2ccccc2c1=O
inactive: growth inhibition [1] -8.43% | growth inhibition [2] -9.18% | viability increase [3] -0.19% | viability [4] 98.4% | viability [7] 93.4% | inhibition [5] 3.54% | RAM network inhibition [6] 5.36%

c1cncc(CNc2c3c(nc4nnnn24)CCCC3)c1
inactive: growth inhibition [1] -7.77% | growth inhibition [2] -8.93% | viability increase [3] -2.59% | viability [4] 90% | inhibition [5] 0.45% | RAM network inhibition [6] -0.36%

COC(=O)c1cccnc1-n1c(=O)c2cccnc2n(Cc2cccc(OC)c2)c1=O
inactive: growth inhibition [1] -13.7% | growth inhibition [2] 4.94% | viability increase [3] -3.24% | viability [4] 101% | viability [7] 92.7% | inhibition [5] 0.47% | RAM network inhibition [6] -1.41%

O=S(=O)(NCCc1csc(-c2cccnc2)n1)c1ccc(Cl)s1
inactive: growth inhibition [1] -15.7% | growth inhibition [2] 13.1% | viability increase [3] 0.96% | viability [4] 87.6% | viability [7] 85.5% | inhibition [5] 1.76% | RAM network inhibition [6] 3.12%

COC(=O)c1[nH]c2cc(OC)ccc2c1NC(=O)c1ccc2c(c1)OCO2
inactive: growth inhibition [1] -9.79% | growth inhibition [2] -13.4% | viability increase [3] -3.43% | viability [4] 79.6% | viability [7] 81.2% | inhibition [5] 1.74% | RAM network inhibition [6] 1.04%

CCOc1ccc2[nH]c(C)c(CN3CCOCC3)c(=O)c2c1
inactive: growth inhibition [1] 0.82% | growth inhibition [2] -5.17% | viability increase [3] -1.13% | viability [4] 96.5% | viability [7] 99% | inhibition [5] 1.96% | RAM network inhibition [6] 2.56%

Cc1ccn2c(-c3csc(NCc4ccco4)n3)c(C)nc2c1
inactive: growth inhibition [1] -1.21% | growth inhibition [2] 2.84% | viability increase [3] -4.37% | viability [4] 66.6% | viability [7] 71.8% | inhibition [5] 3.51% | RAM network inhibition [6] 3.65%

Cn1c(C(=O)N2CCN(c3ncccn3)CC2)cc2c(=O)n(C)c3ccccc3c21
inactive: growth inhibition [1] 6.33% | growth inhibition [2] 8.57% | viability increase [3] 2.83% | viability [4] 105% | viability [7] 97.2% | inhibition [5] 1.92% | RAM network inhibition [6] -0.01%

CCCc1[nH]nc2c1C(C1CC=CCC1)C(C#N)=C(N)O2 (configuration not stated)
active: viability [4] 11.9%
inactive: growth inhibition [1] 4.52% | growth inhibition [2] 6.39% | viability increase [3] -6.94% | inhibition [5] -0.015% | RAM network inhibition [6] 1.22%

CCOc1ccc(N(CC(=O)NCCSc2ccccn2)S(C)(=O)=O)cc1
inactive: growth inhibition [1] 0.64% | growth inhibition [2] 2.82% | viability increase [3] -3.63% | viability [4] 97.8% | viability [7] 95.3% | inhibition [5] 0.35% | RAM network inhibition [6] 3.38%

Cc1cccc(-c2nnc(-c3ccccc3)o2)c1
inactive: growth inhibition [1] -8.19% | growth inhibition [2] -3.2% | viability increase [3] -5.21% | viability [4] 78% | viability [7] 81.7% | inhibition [5] 1.5% | RAM network inhibition [6] 1.78%

O=C(Cc1ccccc1)n1nc(-c2ccccc2)nc1NCc1ccco1
inactive: growth inhibition [1] -16.6% | growth inhibition [2] -14.8% | viability increase [3] -2.03% | viability [4] 99.5% | viability [7] 98.1% | inhibition [5] 1.27% | RAM network inhibition [6] 4.38%

O=C(NCCO)c1ccc2[nH]c3c(c2c1)CCCC3
inactive: growth inhibition [1] -12.1% | growth inhibition [2] -18.9% | viability increase [3] -0.28% | viability [4] 98.9% | viability [7] 96.1% | inhibition [5] 1.46% | RAM network inhibition [6] 4.19%

COc1cccc(N2CCN(C(=O)c3ccc4nc(N5CCCCC5)sc4c3)CC2)c1
inactive: growth inhibition [1] -4.55% | growth inhibition [2] 3.63% | viability increase [3] 0.85% | viability [4] 89.1% | viability [7] 79.2% | inhibition [5] 0.805% | RAM network inhibition [6] 6.67%

COc1ccc(NC(=O)c2cncc(Br)c2)c(S(=O)(=O)N2CCOCC2)c1
inactive: growth inhibition [1] -1.69% | growth inhibition [2] 7.98% | viability increase [3] -5.06% | viability [4] 98.3% | inhibition [5] 2.21% | RAM network inhibition [6] 4.58%

Cc1nc2nc(SCC(=O)N3CCOCC3)nn2c(C)c1Cc1c(F)cccc1Cl
inactive: growth inhibition [1] -2.75% | growth inhibition [2] 34% | viability increase [3] -6.91% | viability [4] 88.4% | inhibition [5] 0.35% | RAM network inhibition [6] 3.17%

Cc1ccc(C(=O)NCCCn2ccnc2)o1
inactive: growth inhibition [1] -1.7% | growth inhibition [2] -6.83% | viability increase [3] 0.23% | viability [4] 101% | viability [7] 97.8% | inhibition [5] -0.265% | RAM network inhibition [6] 3.73%

CC(=O)NC(C)(C)C1CC=C(C)/C(=N\O)C1 (configuration not stated)
inactive: growth inhibition [1] -3.7% | growth inhibition [2] -1.12% | viability increase [3] -0.02% | viability [4] 104% | viability [7] 101% | inhibition [5] 1.36% | RAM network inhibition [6] -0.78%

O=C(NC1CCCCCC1)C1CCN(C(=O)Cc2ccccc2)CC1
inactive: growth inhibition [1] -11.1% | growth inhibition [2] -9.52% | viability increase [3] -1.12% | viability [4] 101% | viability [7] 94.3% | inhibition [5] 0.785% | RAM network inhibition [6] 3.07%

CCCCCn1c(CNC(=O)COC)nc2ccccc21
inactive: growth inhibition [1] -2.62% | growth inhibition [2] -2.4% | viability increase [3] -2.9% | viability [4] 95.4% | inhibition [5] 0.855% | RAM network inhibition [6] 2.97%

O=C(c1ccccn1)N1CCN(c2ccc(C(F)(F)F)cn2)CC1
inactive: growth inhibition [1] -20.7% | growth inhibition [2] -2.59% | viability increase [3] 0.37% | viability [4] 96.5% | inhibition [5] 1.64% | RAM network inhibition [6] 3.84%
